Only some compounds are listed: those with a hit (about 2.4% of all), similar ones and a draw of the others.
NadD inh – blocks S. aureus nicotinate mononucleotide adenylyltransferase | purified NadD enzyme, colorimetric absorbance read-out | AID 602399 | hit rate 0.78% among 360,000 | inhibition, % at 20 µM; in the data active = inhibition above about 26%
DNMT1 block – DNMT1 (human) enzyme inhibition; DNMT1 molecular beacon, Hinp1I cleavage, fluorescence; hit rate 0.83% among 360,000; P26358; inhibition (reported as % activation of signal), % at 10 µM; in the data active = inhibition above about 50%
Scp1 inh – blocks human Scp-1 phosphatase activity. inhibition, % at 20 µM. Recombinant Scp1, phosphopeptide, malachite green phosphate absorbance. AID 493091. Q9GZU7. hit rate 0.88% among 340,000;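 active = inhibition above about 50% at 20 µM, limit read from the data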
Target sequence (Q9GZU7 76-261 limits assumed): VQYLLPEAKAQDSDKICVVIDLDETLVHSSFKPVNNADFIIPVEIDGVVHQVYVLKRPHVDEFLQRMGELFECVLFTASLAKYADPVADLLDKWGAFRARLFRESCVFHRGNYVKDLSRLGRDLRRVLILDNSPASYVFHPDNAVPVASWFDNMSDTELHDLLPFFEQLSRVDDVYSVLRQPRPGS
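Incubation: 45 min enzyme reaction at room temperature / System: truncated SCP-1 phosphatase (76-261aa) / Reagent: Phospho 17-mer peptide substrate / Buffer or medium: Acidic Tris acetate buffer with magnesium and detergent / Signal: absorbance at 630 nm / Doses: one concentration, 20 µM, with 1.0% DMSO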
SUMO1-SIM PPI – SUMO1-SIM interaction modulation. inhibition, % at 20 µM. SUMO1 binding to a labelled peptide, TR-FRET, 1 h. hit rate 0.33% among 360,000; in the data active = inhibition above about 37%
Target sequence (P63165 whole entry, looked up): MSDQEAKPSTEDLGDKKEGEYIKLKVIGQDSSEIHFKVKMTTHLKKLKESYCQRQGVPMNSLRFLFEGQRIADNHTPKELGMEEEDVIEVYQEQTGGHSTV
LMPTP block – LMPTP (human) inhibition | P24666 | recombinant LMPTP-A, OMFP fluorogenic substrate, fluorescence intensity | inhibition, % at 20 µM | hit rate 0.22% among 360,000 | AID 651560;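 active = compounds that cut the enzyme signal by at least half of the control window in the single-dose screen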
Target sequence (P24666 whole entry, looked up): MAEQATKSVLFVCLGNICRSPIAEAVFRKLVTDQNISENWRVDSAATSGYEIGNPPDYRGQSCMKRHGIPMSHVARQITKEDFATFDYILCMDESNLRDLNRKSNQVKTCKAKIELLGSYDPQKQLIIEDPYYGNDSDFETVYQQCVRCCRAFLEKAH
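test system = LMPTP-A | amount = 0.625 nM LMPTP-A final | reagent = fluorogenic phosphatase substrate OMFP at 400 µM final | incubation = 50 min at room temperature | benchmarks = no-enzyme low control, uninhibited high control | medium = Bis-Tris pH 6.0, DTT, detergent | signal = fluorescence intensity of OMFP turnover product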
STEP inh – inhibitors of human striatal-enriched phosphatase STEP. P54829. recombinant STEP, OMFP fluorogenic substrate, fluorescence. inhibition, % at 20 µM. hit rate 0.25% among 360,000. AID 588621;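 active = inhibition at 20 µM, scaled per plate between control wells, above about 37%, limit read from the data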
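Assay system: isolated STEP enzyme. Buffer or medium: pH 6.0 Bis-Tris with DTT and Tween 20. Also added: fluorogenic phosphatase substrate OMFP at 25 µM final. Dosing: 20 µM, 1% DMSO. Timing: 20 min reaction, room temperature, in the dark. Measured by: fluorescence intensity, excitation 480 nm, emission 540 nm. Evaluation: normalized % inhibition.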
NadD inh conf – NadD (S. aureus) inhibition, single concentration confirmation | shares compounds with NadD inh | purified S. aureus NadD, colorimetric enzyme assay | inhibition, % at 20 µM | hit rate 13% among 2,000; in the data active = inhibition mostly above about 42%, no sharp cut-off; inactive = mostly below about 42%
Hits are given with their value; 0 = inactive; - = no result given.

SMILES	NadD inh	DNMT1 block	Scp1 inh	SUMO1-SIM PPI	LMPTP block	STEP inh	NadD inh conf
CC(C)(Sc1ccc(CCN(CCCCC2CCCCC2)C(=O)NC2CCCCC2)cc1)C(=O)O	46	0	0	0	0	0	0
C#CCn1c(=NC(=O)c2cc(-c3cccs3)nc3ccccc23)sc2cc(S(N)(=O)=O)ccc21	53	0	0	0	0	0	55
C[C@@H]1CCCCO[C@H](CN(C)C(=O)Nc2ccc(C(F)(F)F)cc2)[C@@H](C)CN([C@H](C)CO)C(=O)c2cc(NC(=O)c3ccncc3)ccc2O1	35	0	-	0	0	0	0
CCCNC(=O)N[C@H]1C=C[C@H](CC(=O)NC2CCCCC2)O[C@@H]1CO	-	-	-	0	0	-	-
Cc1ccccc1CC(=O)N1CCOCC1	0	0	0	0	0	0	-
Cc1cc(C)c2c(n1)sc1c(=O)[nH]c(SCc3ccccc3)nc12	29.1	0	0	0	0	0	0
[O-]/C(=C(\C(=S)Nc1ccccc1F)[n+]1ccccc1)c1ccc(-c2ccccc2)cc1	31.0	0	0	0	0	0	0
Cc1cc(C)c2nc(NNC(=O)c3cc(=O)c4ccccc4o3)sc2c1	59	0	0	0	0	0	62
CC(C)(C)S(=O)N1Cc2cc(C(=O)Nc3ccc(-c4ccccc4)cc3)nc(-c3cccc(-c4cc5ccccc5o4)c3)c2[C@@H]1CCO (stereo partly specified)	35.3	0	-	0	0	0	0
CC1=CC(C)(C)n2c(O)c(C3=NC(=S)NC3=O)c3cc(OC(=O)c4cccc5ccccc45)cc1c32	55	0	0	0	0	0	0
Cc1nc(C)c(NC(=O)N2CCc3ccccc32)cc1NC(=O)N1CCc2ccccc21	0	0	0	0	0	0	-
CN(C)C(CNC(=O)C1CC(=O)N(Cc2ccccc2)C1)c1ccccc1 (stereo unspecified)	0	0	0	0	0	0	-
CC1CC(O)C2C3(C)CCCC2(COC3=O)C12CCC1(CCOC1=O)O2 (stereo unspecified)	0	0	-	0	0	0	-
Cc1ccc(C)c(Cn2nnc3c(=O)[nH]c(C4CCN(S(=O)(=O)c5ccc(S(=O)(=O)N(C)C)cc5)CC4)nc32)c1	46	0	0	0	0	0	0
COc1cc(C2C(C#N)=C(N)OC3=C2C(=O)CCC3)c([N+](=O)[O-])cc1OC (stereo unspecified)	0	0	0	0	0	0	-
O=C(CCC(=O)c1ccc(F)cc1)OCc1nnc(-c2ccc([N+](=O)[O-])cc2)o1	0	0	0	0	0	0	-
O=[N+]([O-])c1ccc(Cl)c(S(=O)(=O)Nc2cccc(-c3ccc(N4CCCC4)nn3)c2)c1	63	0	0	0	0	0	52
Cc1nc(SCc2nc3ccc([N+](=O)[O-])cc3[nH]2)c2oc3ccccc3c2n1	33.3	0	0	0	0	0	0
COCc1cc(=O)[nH]c(Nc2nc3ccccc3o2)n1	0	0	0	0	0	0	-
O=C(Nc1cccc(C(F)(F)F)c1)c1ccco1	0	0	0	0	0	0	-
NC(=O)c1cc(S(=O)(=O)NCCCc2ccccc2)cs1	0	0	0	0	0	0	-
N=c1c(S(=O)(=O)c2ccc(Br)cc2)cc2c(=O)n3ccccc3nc2n1C1CCCCC1	42	0	0	0	0	0	0
O=[N+]([O-])c1cccc(C2Nc3ccccc3CO2)c1 (stereo unspecified)	0	0	-	0	0	0	-
Cc1cccc(-c2nc(NCCCN(C)C)c3ccccc3n2)c1	0	0	0	0	0	0	-
CCOC(=O)C1=C(C)NC(C)=C(C(=O)OCC)C1c1ccc(Br)o1	0	0	0	0	0	0	-
SMILES	NadD inh	DNMT1 block	Scp1 inh	SUMO1-SIM PPI	LMPTP block	STEP inh	NadD inh conf
O=C(Nc1cccc(-c2nc3ccccc3s2)c1)c1cc(-n2cnnc2)ccc1Cl	40	0	0	0	0	0	0
CN(C)S(=O)(=O)c1cc(NC(=O)CN2CCN(c3ccccc3O)CC2)ccc1Cl	0	0	0	0	0	0	-
Cc1ccc(-n2[nH]c(C)c(C=Nc3ccc(S(=O)(=O)Nc4nccs4)cc3)c2=O)cc1C	41.8	0	0	0	0	0	51.8
C[C@]12C=CC(=O)C=C1CC[C@@H]1C2=CC[C@]2(C)[C@@H](C(=O)CN3CCN(c4cc(N5CCCC5)nc(N5CCCC5)n4)CC3)CC[C@@H]12	32.9	60.6	0	0	0	0	0
O=C1N[C@@H](Cc2ccccc2)C(=O)N2[C@H]1C[C@]1([C@]34C[C@H]5C(=O)N[C@@H](Cc6ccccc6)C(=O)N5[C@H]3N(S(=O)(=O)c3ccccc3)c3ccccc34)c3ccccc3N(S(=O)(=O)c3ccccc3)[C@H]21	38	0	0	0	0	0	0
CCC(=O)n1nc(-c2ccc(Cl)cc2)nc1N	0	0	0	0	0	0	-
Cc1ccc(NC(=O)CN2C(=O)S/C(=C/c3ccc(O)c([N+](=O)[O-])c3)C2=O)cc1C	35	0	76	0	80	0	0
O=[N+]([O-])c1ccc(COc2ccc(CNc3ccccc3)cc2)cc1	0	0	0	0	0	0	-
COc1ccc(-n2nc3c(N4CCC(C(=O)NCc5ccccc5C)CC4)nnc(C)c3c2C)cc1	0	0	0	0	0	0	-
COc1ccc(C(=O)Nc2cccc(-c3cc4ccccc4oc3=O)c2)cc1[N+](=O)[O-]	35	0	0	0	0	0	0
Cc1c(Cl)cnn1CC(=O)NC1C(=O)N2C(C(=O)O)=C(CSc3nnnn3C)CSC12 (stereo unspecified)	0	0	0	0	0	0	-
COc1ccc(C2OCC(C)(C)CO2)cc1OC	0	0	0	0	0	0	-
CC1CC(C)CN(CCCNS(=O)(=O)c2ccc3c(c2)oc(=O)n3C)C1 (stereo unspecified)	0	0	0	0	0	0	-
COc1ccc(/C=C(\NC(=O)c2ccc([N+](=O)[O-])cc2)C(=O)NCCCN2CCOCC2)cc1	0	0	0	0	0	0	-
CC(NC(=O)c1c(N)[nH]c(C(=O)c2ccccc2)c1-c1ccccc1Br)c1cccc2ccccc12 (stereo unspecified)	35	-	-	0	0	-	0
O=C(NCc1nc2ccccc2[nH]1)C1=C[C@H](c2ccc3c(c2)OCO3)C[C@H](OCc2ccc(CO)cc2)O1	0	0	0	0	0	0	-
O=C1Nc2ccccc2N=C(c2ccc3c(c2)OCO3)C1N(C(=O)c1ccc2ccccc2c1)C1CC1 (stereo unspecified)	35	0	-	0	0	0	0
